Results reported in ChEMBL document CHEMBL4400546, “A Cinchona Alkaloid Antibiotic That Appears To Target ATP Synthase in Streptococcus pneumoniae” (J Med Chem, 2019).
In brackets after ≈: the same amount, converted by molar mass.

Legend:
[1] = Elimination half life in ICR mouse at 25 mg/kg, po via bolus administration by LC-MS/MS analysis; format: ADME, organism-based; conditions: in vivo, read-out: beta t1/2 (converted)
Summary of the method: (§1)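 Single-dose PK in male ICR mice, bolus p.o. 25 mg/kg or i.v. 2.5 mg/kg. Plasma concentration followed over time, n = 3. Parameters derived by noncompartmental analysis of the concentration–time curves. Oral bioavailability calculated from AUC.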

Streptococcus pneumoniae [2] = test: Antibacterial activity against amoxicillin/penicillin/chloramphenicol/erythromycin/meropenem/cefotaxime-resistant Streptococcus pneumoniae TH2582 (19A) after 20 hrs by CLSI-based microdilution method; format: functional
Streptococcus pneumoniae [3] = test: Antibacterial activity against amoxicillin/penicillin/cefotaxime/erythromycin/tetracycline-resistant Streptococcus pneumoniae TH2784 (19F) after 20 hrs by CLSI-based microdilution method; format: functional
[4] = AUCt in ICR mouse at 2.5 mg/kg, iv by LC-MS/MS analysis; format: ADME, organism-based; conditions: in vivo; summary of the method: as §1
[5] = Oral bioavailability in ICR mouse at 25 mg/kg via bolus administration by LC-MS/MS analysis; format: ADME, organism-based; conditions: in vivo
Summary of the method: (§2)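 Male ICR mice, single oral bolus at 25 mg/kg. Serum concentration-time profiles (n = 3) analysed by noncompartmental analysis.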

[6] = Cmax in ICR mouse at 25 mg/kg, po via bolus administration by LC-MS/MS analysis; format: ADME, organism-based; design: dose 25 mg/kg, route oral; conditions: in vivo; summary of the method: as §1
[7] = Cmax in ICR mouse at 2.5 mg/kg, iv by LC-MS/MS analysis; format: ADME, organism-based; design: dose 2.5 mg/kg, route intravenous; conditions: in vivo; summary of the method: as §1
Streptococcus pneumoniae [8] = test: Antibacterial activity against Streptococcus pneumoniae D39 after 20 hrs by CLSI-based microdilution method; format: functional; conditions: D39, 20 h
[9] = AUCt in ICR mouse at 25 mg/kg, po via bolus administration by LC-MS/MS analysis; format: ADME, organism-based; conditions: in vivo; summary of the method: as §1
[10] = Volume of distribution at steady state in ICR mouse at 2.5 mg/kg, iv by LC-MS/MS analysis; format: ADME, organism-based; conditions: in vivo, read-out: Vdss
Summary of the method: (§3)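 Male ICR mice, single i.v. bolus at 2.5 mg/kg. Serum concentration-time curves (n = 3) analysed noncompartmentally to give Tmax and steady-state volume of distribution.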

Streptococcus pneumoniae [11] = test: Antibacterial activity against amoxicillin/penicillin/erythromycin/ertapenem/moxifloxacin/cefotaxime-resistant Streptococcus pneumoniae TH2889 (6B) after 20 hrs by CLSI-based microdilution method; format: functional
Streptococcus pneumoniae [12] = test: Bactericidal activity against Streptococcus pneumoniae D39 after 24 hrs; format: functional; conditions: D39, 24 h
[13] = Cytotoxicity against human HepG2 cells assessed as reduction in cell viability after 48 hrs by Alamar Blue assay; format: cell-based
[14] = Mitochondrial toxicity in human HepG2 cells assessed as reduction in cell viability after 24 hrs in presence of galactose by CellTiter-Glo assay; format: cell-based
Summary of the method: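 HepG2 cells are grown in DMEM supplemented with 10 mM galactose or 10 mM glucose and treated for 24 h. Viability is read by CellTiter-Glo luminescence. The CC90 is the concentration inhibiting 90% of cell viability, taken from dose–response curves. Oligomycin and tamoxifen serve as controls.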

[15] = Elimination half life in ICR mouse at 2.5 mg/kg, iv by LC-MS/MS analysis; format: ADME, organism-based; conditions: in vivo, read-out: beta t1/2 (converted); summary of the method: as §1
[16] = Drug metabolism in ICR mouse liver microsomes at 10 uM preincubated with NADPH for 10 mins and measured after 60 mins by LC-MS/MS analysis; format: ADME, Microsome; conditions: read-out: Drug metabolism
[17] = Mitochondrial toxicity in human HepG2 cells assessed as reduction in cell viability after 24 hrs in presence of glucose by CellTiter-Glo assay; format: cell-based
Summary of the method: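 HepG2 cells grown in DMEM with 10 mM glucose, treated 24 h; viability read by CellTiter-Glo luminescence. Value is the concentration giving 90% loss of viability (CC90) from dose-response curves, top concentration 300 µM.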

[18] = Clearance in ICR mouse at 2.5 mg/kg, iv by LC-MS/MS analysis; format: ADME, organism-based; conditions: in vivo; summary of the method: as §1
[19] = Tmax in ICR mouse at 25 mg/kg, po via bolus administration by LC-MS/MS analysis; format: ADME, organism-based; conditions: in vivo; summary of the method: as §2
[20] = Tmax in ICR mouse at 2.5 mg/kg, iv by LC-MS/MS analysis; format: ADME, organism-based; conditions: in vivo; summary of the method: as §3
Streptococcus pyogenes = test: Antibacterial activity against Streptococcus pyogenes; format: functional
[21] = tested on: Staphylococcus epidermidis; test: Antibacterial activity against Staphylococcus epidermidis; format: functional
Enterococcus faecium = test: Antibacterial activity against Enterococcus faecium; format: functional
Enterococcus faecalis = test: Antibacterial activity against Enterococcus faecalis; format: functional
Streptococcus pneumoniae [22] = test: Antibacterial activity against Streptococcus pneumoniae; format: functional
Summary of the method: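 MIC read per CLSI guidelines as the lowest concentration giving complete inhibition of visible growth. The main screen used strain D39. A further panel covered drug-sensitive, multidrug-resistant and optochin-resistant strains, including R6 carrying atpE point mutations G142C or G145A made by a PCR-based approach.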

Staphylococcus aureus = test: Antibacterial activity against Staphylococcus aureus; format: functional

Row | Structure (SMILES) | half-life [1] | AUC(0-t) [4] | bioavailability [5] | Cmax [6] | Cmax [7] | MIC (Streptococcus pneumoniae [8]) | AUC(0-t) [9] | Vd [10] | CC50 at 48 h [13] | CC90 at 24 h [14] | half-life [15] | CC90 at 24 h [17] | clearance [18] | Tmax [19] | Tmax [20] | also measured
1 | C/C=C1/CN2CC[C@H]1C[C@H]2[C@H](O)c1ccnc2ccc(O)cc12 | 54.6 min | 190 ng·h/mL | 23.3% | 619 ng/mL | 511 ng/mL | 52 µM (≈ 16.1 µg/mL) | 442 ng·h/mL | 20 L/kg | > 100 µM | 300 µM | 67.2 min | > 300 µM | 207 mL/min/kg | 4.98 min | 1.98 min | MIC (Streptococcus pneumoniae [2]): 64 µg/mL (≈ 206 µM); MIC (Streptococcus pneumoniae [3]): 4 µg/mL (≈ 12.9 µM); MIC (Streptococcus pneumoniae [11]): 128 µg/mL (≈ 412 µM); MBC (Streptococcus pneumoniae [12]): 16 µg/mL (≈ 51.5 µM); metabolised at 1 h, 10 µM [16]: 89%
2 | C/C=C1/C[N@]2CC[C@H]1C[C@H]2[C@H](O)c1ccnc2ccc(OC3CCC3)cc12 | 42 min | 175 ng·h/mL | 21% | 331 ng/mL | 399 ng/mL | 0.7 µM (≈ 0.255 µg/mL) | 368 ng·h/mL | 8.8 L/kg | 65 µM | – | 26.4 min | – | 230 mL/min/kg | 4.98 min | 1.98 min | –
4 | OC(c1cc(C2C[C@H]3CC[C@@H]2CC3)nc2c(Cl)c(Cl)ccc12)C1CCCCN1 (stereo partly specified) | – | – | – | – | – | – | – | – | – | – | – | – | – | – | – | MIC (Streptococcus pyogenes): 1.5 to 6.3 µg/mL (≈ 3.58 to 15 µM); MIC [21]: 1.5 to 6.3 µg/mL (≈ 3.58 to 15 µM); MIC (Enterococcus faecium): 1.5 to 6.3 µg/mL (≈ 3.58 to 15 µM); MIC (Enterococcus faecalis): 1.5 to 6.3 µg/mL (≈ 3.58 to 15 µM); MIC (Streptococcus pneumoniae [22]): 0.08 to 1.25 µg/mL (≈ 0.191 to 2.98 µM); MIC (Staphylococcus aureus): 1.5 to 6.3 µg/mL (≈ 3.58 to 15 µM)
